Reference: ChEMBL document CHEMBL1124112, “Indoline analogues of idazoxan: potent alpha 2-antagonists and alpha 1-agonists” (J Med Chem, 1988)

Target: T1, Adrenergic receptor alpha-1 (Rattus norvegicus, UniProt P15823+P23944+P43140)
T1 sequence (P15823 whole entry): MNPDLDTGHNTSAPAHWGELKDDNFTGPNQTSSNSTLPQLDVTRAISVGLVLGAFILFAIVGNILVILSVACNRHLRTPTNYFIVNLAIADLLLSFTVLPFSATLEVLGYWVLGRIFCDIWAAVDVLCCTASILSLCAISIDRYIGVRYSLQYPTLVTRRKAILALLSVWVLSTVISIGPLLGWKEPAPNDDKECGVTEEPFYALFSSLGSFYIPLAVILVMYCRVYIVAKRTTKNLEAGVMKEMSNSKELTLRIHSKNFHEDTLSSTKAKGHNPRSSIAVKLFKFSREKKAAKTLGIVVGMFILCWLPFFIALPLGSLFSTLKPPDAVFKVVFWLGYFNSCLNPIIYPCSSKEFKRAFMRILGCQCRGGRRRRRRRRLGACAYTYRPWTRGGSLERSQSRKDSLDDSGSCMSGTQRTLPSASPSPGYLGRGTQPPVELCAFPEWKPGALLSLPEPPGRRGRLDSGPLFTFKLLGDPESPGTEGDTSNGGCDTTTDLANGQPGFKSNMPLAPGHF
T1 sequence (P23944 whole entry): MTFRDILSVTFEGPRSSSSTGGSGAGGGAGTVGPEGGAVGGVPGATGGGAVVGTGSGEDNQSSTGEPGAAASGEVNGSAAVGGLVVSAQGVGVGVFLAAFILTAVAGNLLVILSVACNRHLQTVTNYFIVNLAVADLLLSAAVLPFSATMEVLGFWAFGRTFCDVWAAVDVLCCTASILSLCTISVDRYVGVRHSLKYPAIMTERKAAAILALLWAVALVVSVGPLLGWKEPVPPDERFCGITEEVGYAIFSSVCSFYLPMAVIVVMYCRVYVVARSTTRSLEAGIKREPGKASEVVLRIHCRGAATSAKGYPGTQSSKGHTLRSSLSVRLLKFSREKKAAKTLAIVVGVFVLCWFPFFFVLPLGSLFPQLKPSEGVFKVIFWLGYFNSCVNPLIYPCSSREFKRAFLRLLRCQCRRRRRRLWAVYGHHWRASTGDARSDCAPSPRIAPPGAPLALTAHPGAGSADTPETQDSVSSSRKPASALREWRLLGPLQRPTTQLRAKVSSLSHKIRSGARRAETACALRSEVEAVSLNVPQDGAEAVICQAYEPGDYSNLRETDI
T1 sequence (P43140 whole entry): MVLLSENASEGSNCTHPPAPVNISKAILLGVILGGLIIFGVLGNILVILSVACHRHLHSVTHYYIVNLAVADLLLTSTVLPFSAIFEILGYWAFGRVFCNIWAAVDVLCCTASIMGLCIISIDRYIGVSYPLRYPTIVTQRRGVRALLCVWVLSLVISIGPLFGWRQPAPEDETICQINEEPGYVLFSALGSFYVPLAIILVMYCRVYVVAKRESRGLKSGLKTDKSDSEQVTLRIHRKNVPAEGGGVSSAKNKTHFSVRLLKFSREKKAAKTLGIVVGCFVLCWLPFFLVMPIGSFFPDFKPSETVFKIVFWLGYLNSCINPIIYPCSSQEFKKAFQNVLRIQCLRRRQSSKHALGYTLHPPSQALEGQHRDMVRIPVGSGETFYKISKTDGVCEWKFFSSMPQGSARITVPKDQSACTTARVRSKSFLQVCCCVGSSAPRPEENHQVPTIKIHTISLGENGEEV
Assay: Inhibition of saturable binding of [3H]prazosin to alpha-1 adrenergic receptor in rat cerebral cortical membranes.
Assay type: cell membranes, Membrane
Outline: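 Rat cerebral cortical membranes were used as the α1 site source and labelled with [³H]prazosin. Compounds displaced saturable binding. Ki (nM) was defined as the concentration inhibiting saturable binding by 50%.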

Ki: 17.5 nM
Compound: c1ccc(CN2c3ccccc3CC2C2=NCCN2)cc1 (stereo unspecified)
